# Experimental data of several laboratories.
# Compare with care: the assays were run in different laboratories.
# Target: Ephrin type-A receptor 5 (EPHA5, Homo sapiens, UniProt P54756)
SMILES,test,conditions,quantity,result
COc1cc2c(N3CCN(C(=O)Nc4ccc(OC(C)C)cc4)CC3)ncnc2cc1OCCCN1CCCCC1,cell-free assay,0.5 µM,remaining signal,104%
CC(C)(O)[C@H]1CC[C@H](Nc2ccc3ncc(-c4cccc(C(F)(F)F)c4)n3n2)CC1,"enzyme activity, inhibitor",1 µM,remaining activity,101%
CN1CC(Oc2cnc(C#N)cc2-c2ccn3nc(NC(=O)C4CC4)cc3c2)C1,"enzyme activity, inhibitor",1 µM,inhibition,10%
Cc1ccc(Nc2nccc(N(C)c3ccc4c(C)n(C)nc4c3)n2)cc1S(N)(=O)=O,"enzyme activity, inhibitor",10 µM,inhibition,70%
Cn1cc(Cl)c2c(Oc3c(F)cc(Nc4cc(Cl)nc(N)n4)cc3F)ccnc21,"cell-free assay, competition with immobilised ligand",0.1 µM,remaining binding,100%
C=CC(=O)Nc1cc(Nc2nccc(Nc3cc(Cl)c(F)cc3C(C)(C)O)n2)c(OC)cc1N1CC[C@@H](N(C)C)C1,"enzyme activity, inhibitor",1 µM,inhibition,17%
COc1cc(-c2cn(C3CCc4c(F)cccc4N(CC(F)(F)F)C3=O)nn2)ccc1-n1cnc(C)c1 (stereo not shown),"cell-free assay, competition with immobilised ligand",1 µM,remaining binding,100%
Cc1ccc(C(=O)NCc2ccsc2)cc1C#Cc1cn(C(C)C)c2ncnc(N)c12,"enzyme activity, inhibitor",1 µM,activity vs control,1%
CCc1ccccc1C(=O)Nc1n[nH]c2c(C)c(F)c(C3C(C#N)=C(C)N(C)C(C)=C3C#N)cc12,"cell-free assay, competition with immobilised ligand",1 µM,remaining binding,87%
Cc1cnc(NC2CCOCC2)nc1-n1cnc(C(=O)NC(CN)c2cc(F)cc(Cl)c2)c1 (stereo not shown),"enzyme activity, inhibitor, radiometric",1 µM,remaining activity,92%
Cc1cc(NC(=O)c2cccc3cc(-c4cccc5[nH]nc(N)c45)ccc23)ccc1F,"enzyme activity, inhibitor",0.1 µM,activity vs control,99%
N#CCCc1ccc2c(c1)-c1[nH]c3ccc([N+](=O)[O-])cc3c1CC(=O)N2,cell-free assay,0.5 µM,remaining signal,88.5%
CNCc1ccccc1-c1csc([C@H](C)Nc2nc(C)nc3cc(OC)c(OC)cc23)c1,"cell-free assay, competition with immobilised ligand",1 µM,remaining binding,100%
Cc1sc(C(=O)NC2COC2)cc1-n1cc(NC(=O)Nc2c(F)cccc2Cl)cn1,"enzyme activity, inhibitor",10 µM,remaining activity,106%
O=C(Nc1ccc(Oc2ccc(F)cc2)cc1)N1CCc2ncccc2[C@H]1c1ccc(F)cc1,"cell-free assay, competition with immobilised ligand",1 µM,remaining binding,100%
CCN(CC)CCNC(=O)c1c(C)[nH]c(/C=C2\C(=O)Nc3ccc(F)cc32)c1C,"enzyme activity, inhibitor",0.3 µM,inhibition,7%
